ChEMBL document CHEMBL3526050, “Elucidation of the metabolic pathways and the resulting multiple metabolites of almorexant, a dual orexin receptor antagonist, in humans” (Drug Metab Dispos, 2013)
Values joined by “and” are separate entries in the source; they are usually repeats but may differ in a detail not shown here. Equal entries are not always repeated. Values belong to the compound of their own block, whether it stands above or below them.

Assays:
Settings in all cases: in vivo
[1] = Tmax in healthy human at 200 mg, po dosed as single dose; format: ADME, organism-based
In short: (§1)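 Plasma parent and metabolites M3, M5, M6, M8 after one 200 mg oral 14C dose in 6 fasted male subjects, sampled 0.17–240 h. Validated LC-MS/MS with penta-deuterated internal standards and positive ESI. Low range 0.4/1.0–100 ng/mL using supported liquid extraction, high range 50–1000 ng/mL using protein precipitation. Noncompartmental analysis, geometric means (95% CI), Tmax median (range).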

[2] = tested on: Homo sapiens; assay: Drug level in healthy human treated with [14C]almorexant at 200 mg, po dosed as single dose relative to almorexant; format: ADME, organism-based
In short: (§2)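 Plasma from 6 subjects given one 200 mg oral 14C dose, pooled over at least 2 time points and acetonitrile-precipitated. Radio-LC-MS/MS used a C18 column with ammonium formate pH 4.0/acetonitrile gradient and 0.15-min fractions scintillation-counted. Peak radioactivity converted to ng-equivalents/mL to give AUC0-t. Co-eluting metabolites grouped and expressed relative to parent AUC and to total radioactivity.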

[3] = tested on: Plasma; assay: Drug level in plasma of healthy human treated with [14C]almorexant at 200 mg, po dosed as single dose; format: ADME, organism-based; in short: as §2
[4] = tested on: Homo sapiens; assay: AUC (0 to t) in healthy human treated with [14C]almorexant at 200 mg, po dosed as single dose; format: ADME, organism-based, Plasma; in short: as §2
[5] = tested on: Homo sapiens; assay: Tlast in healthy human treated with [14C]almorexant at 200 mg, po dosed as single dose; format: ADME, organism-based; in short: as §2
[6] = tested on: Homo sapiens; assay: Drug level in healthy human treated with [14C]almorexant at 200 mg, po dosed as single dose relative to total radioactivity; format: ADME, organism-based; in short: as §2
[7] = tested on: Homo sapiens; assay: Cmax in healthy human treated with [14C]almorexant at 200 mg, po dosed as single dose; format: ADME, organism-based; design: dose 200 mg, route oral
[8] = tested on: Homo sapiens; assay: Tmax in healthy human treated with [14C]almorexant at 200 mg, po dosed as single dose; format: ADME, organism-based; in short: as §1
[9] = tested on: Homo sapiens; assay: AUC (0 to infinity) in healthy human treated with [14C]almorexant at 200 mg, po dosed as single dose; format: ADME, organism-based, Plasma; design: dose 200 mg, route oral, time infinity
[10] = tested on: Homo sapiens; assay: Half life in healthy human treated with [14C]almorexant at 200 mg, po dosed as single dose; format: ADME, organism-based; in short: as §1
[11] = Drug level in feces of healthy human treated with [14C]almorexant at 200 mg, po dosed as single dose; format: ADME, organism-based
In short: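 Feces pooled by weight across 6 subjects (0–48 to 192–332 h) and extracted three times with acetonitrile, then dried and reconstituted. Analyzed by radio-LC-MS/MS with a methanol/acetonitrile gradient and scintillation-counted fractions. Procedural recovery was 73.0%. Reported as percent of administered radioactive dose.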

Structure (SMILES): COc1cc2c(cc1OC)[C@H](CC(O)c1ccc(C(F)(F)F)cc1)N([C@@H](C(N)=O)c1ccccc1)CC2 (stereo partly specified)
Tmax [1]: 1.6 h
Drug uptake [2]: 28.1%
Drug metabolism [3]: metabolite_detected
AUCt [4]: 17.2 ng.Eq.hr/ml
Tlast [5]: 1.6 h
Drug uptake [6]: 0.03%

Structure (SMILES): CNC(=O)[C@@H](c1ccccc1)[n+]1ccc2cc(OC)c(OC)cc2c1CCc1ccc(C(F)(F)F)cc1
Cmax [7]: 80.4 ng/mL
Tmax [8]: 0.9 h
Drug metabolism [3]: metabolite_detected
AUC [9]: 0.282 µg·h/mL
t1/2 [10]: 26.3 h
Drug metabolism [11]: metabolite_detected

Structure (SMILES): COc1cc2c(cc1OC)[C@H](CCc1ccc(C(F)(F)F)cc1)NCC2
Cmax [7]: 99.4 ng/ml and 49 ng.Eq/ml
Tmax [8]: 1.5 h
Drug uptake [2]: 541%
Drug metabolism [3]: metabolite_detected
AUCt [4]: 331 ng.Eq.hr/ml
AUC [9]: 1.039 µg·h/mL
Tlast [5]: 11 h
Drug uptake [6]: 0.61%
t1/2 [10]: 10.4 h

Structure (SMILES): COc1cc2c(cc1O)[C@H](CCc1ccc(C(F)(F)F)cc1)NCC2
Drug metabolism [3]: metabolite_detected

Further lines, results first:

Drug metabolism [3]: metabolite_detected
Drug metabolism [11]: metabolite_detected
Structure (SMILES): COc1cc2cc[n+]([C@@H](C(N)=O)c3ccccc3)c(CCc3ccc(C(F)(F)F)cc3)c2cc1OC

Drug metabolism [3]: metabolite_detected
Structure (SMILES): COc1cc2ccnc(CCc3ccc(C(F)(F)F)cc3)c2cc1OC

Drug metabolism [3]: metabolite_detected
Structure (SMILES): COc1cc2c(cc1OC)[C@H](CC(O)c1ccc(C(F)(F)F)cc1)NCC2 (stereo partly specified)
